# Reference: ChEMBL document CHEMBL1124253, “(8 beta)-Ergoline-8-carboxylic acid cycloalkyl esters as serotonin antagonists: structure-activity study” (J Med Chem, 1988)
# Target: Serotonin 2 (5-HT2) receptor (Rattus norvegicus) (UniProt P30994+P08909+P14842)
# Test: Binding affinity to the 5-hydroxytryptamine 2 receptor assayed by antagonism of serotonin-induced contractions in the rat jugular vein
# In short: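 Jugular vein rings mounted in organ baths of modified Krebs solution and equilibrated 1–2 h. Control cumulative serotonin contraction curves were run, then tissues were incubated 1 h with antagonist and serotonin curves were repeated. For each antagonist concentration, K_B = [B]/(dose ratio − 1), where dose ratio = agonist ED50 with antagonist / control ED50. Values reported as −log K_B.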
# Chain of Serotonin 2 (5-HT2) receptor (Rattus norvegicus) (P08909 whole entry, looked up): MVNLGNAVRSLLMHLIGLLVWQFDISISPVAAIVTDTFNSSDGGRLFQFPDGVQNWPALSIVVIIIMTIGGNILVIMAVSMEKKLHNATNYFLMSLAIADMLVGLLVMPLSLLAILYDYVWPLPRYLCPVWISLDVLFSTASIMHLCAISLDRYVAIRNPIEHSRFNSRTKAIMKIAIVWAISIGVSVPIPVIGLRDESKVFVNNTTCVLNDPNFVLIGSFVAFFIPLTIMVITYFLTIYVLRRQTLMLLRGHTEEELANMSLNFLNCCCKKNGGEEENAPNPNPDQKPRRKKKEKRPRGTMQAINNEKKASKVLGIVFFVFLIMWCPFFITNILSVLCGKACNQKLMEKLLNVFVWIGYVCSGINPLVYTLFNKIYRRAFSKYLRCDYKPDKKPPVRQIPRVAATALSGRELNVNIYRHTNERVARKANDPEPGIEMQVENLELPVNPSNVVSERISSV
# Chain of Serotonin 2 (5-HT2) receptor (Rattus norvegicus) (P14842 whole entry, looked up): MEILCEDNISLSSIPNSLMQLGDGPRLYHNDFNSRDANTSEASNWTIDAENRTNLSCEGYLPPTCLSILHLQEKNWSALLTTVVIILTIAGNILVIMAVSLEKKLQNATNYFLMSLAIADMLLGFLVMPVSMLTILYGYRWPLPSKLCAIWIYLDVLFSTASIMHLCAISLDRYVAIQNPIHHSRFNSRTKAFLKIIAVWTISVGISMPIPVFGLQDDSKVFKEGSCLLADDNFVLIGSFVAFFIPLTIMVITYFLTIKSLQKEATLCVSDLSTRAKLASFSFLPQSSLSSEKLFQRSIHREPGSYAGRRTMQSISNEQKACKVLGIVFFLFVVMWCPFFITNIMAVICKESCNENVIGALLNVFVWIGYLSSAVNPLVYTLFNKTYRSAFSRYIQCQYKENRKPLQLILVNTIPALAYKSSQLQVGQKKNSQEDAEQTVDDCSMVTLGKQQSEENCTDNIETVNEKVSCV
# Chain of Serotonin 2 (5-HT2) receptor (Rattus norvegicus) (P30994 whole entry, looked up): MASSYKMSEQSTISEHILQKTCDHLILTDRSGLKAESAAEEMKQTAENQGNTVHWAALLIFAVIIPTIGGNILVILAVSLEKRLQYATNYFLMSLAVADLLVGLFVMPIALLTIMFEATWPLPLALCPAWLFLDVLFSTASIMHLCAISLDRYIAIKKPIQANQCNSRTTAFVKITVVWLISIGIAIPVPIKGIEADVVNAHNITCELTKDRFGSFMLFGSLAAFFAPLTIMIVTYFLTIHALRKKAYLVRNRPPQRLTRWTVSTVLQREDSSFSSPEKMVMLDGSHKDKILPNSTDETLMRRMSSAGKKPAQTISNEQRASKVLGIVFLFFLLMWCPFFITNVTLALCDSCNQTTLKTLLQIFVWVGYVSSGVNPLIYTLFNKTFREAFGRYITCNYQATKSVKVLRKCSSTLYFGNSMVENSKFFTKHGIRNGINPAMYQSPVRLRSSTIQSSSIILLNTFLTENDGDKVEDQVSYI
row,Structure (SMILES),-Log KB
1,CC(C)N1C[C@H](C(=O)OC2CCCCC2)CC2c3cccc4c3c(cn4C(C)C)CC21 (some centres not stated),6.42
2,CC(C)n1cc2c3c(cccc31)C1C[C@@H](C(=O)O[C@H]3CC[C@@H](C)CC3)CN(C)C1C2 (some centres not stated),7.69
3,CN1C[C@H](C(=O)OC2CCCCC2)CC2c3cccc4[nH]cc(c34)CC21 (some centres not stated),8.05
4,CC(C)n1cc2c3c(cccc31)C1C[C@@H](C(=O)OC3CCCCC3O)CN(C)C1C2 (some centres not stated),9.47
5,CC(C)n1cc2c3c(cccc31)C1C[C@@H](C(=O)OC3CCCC3)CN(C)C1C2 (some centres not stated),8.91
6,CC(C)n1cc2c3c(cccc31)C1C[C@@H](C(=O)OC3CCCCC3=O)CN(C)C1C2 (some centres not stated),9.31
7,CC1CCCC(C)C1OC(=O)[C@@H]1CC2c3cccc4c3c(cn4C(C)C)CC2N(C)C1 (some centres not stated),7.32
8,CN1C[C@H](C(=O)OC2CCCCC2)CC2c3cccc4c3c(cn4C)CC21 (some centres not stated),8.12
9,CC(C)n1cc2c3c(cccc31)C1C[C@@H](C(=O)OC3CCCCC3)CN(C)C1C2 (some centres not stated),8.67
10,CCCCN1C[C@H](C(=O)OC2CCCCC2)CC2c3cccc4c3c(cn4C(C)C)CC21 (some centres not stated),7.4
11,CCCN1C[C@H](C(=O)OC2CCCCC2)CC2c3cccc4c3c(cn4C(C)C)CC21 (some centres not stated),7.07
12,CC(C)n1cc2c3c(cccc31)C1C[C@@H](C(=O)O[C@H]3CC[C@H](C)CC3)CN(C)C1C2 (some centres not stated),7.21
13,CC(C)n1cc2c3c(cccc31)C1C[C@@H](C(=O)OC3CCC(O)CC3)CN(C)C1C2 (some centres not stated),10.2
14,CC(C)n1cc2c3c(cccc31)C1C[C@@H](C(=O)OC3CCC3)CN(C)C1C2 (some centres not stated),8.22
15,CC(O)C(C)OC(=O)[C@@H]1CC2c3cccc4c3c(cn4C(C)C)CC2N(C)C1 (some centres not stated),10.3
16,CC(C)n1cc2c3c(cccc31)C1C[C@@H](C(=O)OC3CCCCC3)CNC1C2 (some centres not stated),< 6
17,CCN1C[C@H](C(=O)OC2CCCCC2)CC2c3cccc4c3c(cn4C(C)C)CC21 (some centres not stated),7.81
18,CC(C)n1cc2c3c(cccc31)C1C[C@@H](C(=O)OC3CCCCCC3)CN(C)C1C2 (some centres not stated),7.73
19,CC(C)n1cc2c3c(cccc31)C1C[C@@H](C(=O)OC3CCC(=O)CC3)CN(C)C1C2 (some centres not stated),10
20,CCC(CC)n1cc2c3c(cccc31)C1C[C@@H](C(=O)OC3CCCCC3)CN(C)C1C2 (some centres not stated),7.31
21,CN1C[C@H](C(=O)OC2CCCCC2)CC2c3cccc4c3c(cn4Cc3ccccc3)CC21 (some centres not stated),6.52
22,CC(C)n1cc2c3c(cccc31)C1C[C@@H](C(=O)OC3CCOCC3)CN(C)C1C2 (some centres not stated),9.86
